Measured values published in ChEMBL document CHEMBL4118021, “Studies of TAK1-centered polypharmacology with novel covalent TAK1 inhibitors” (Bioorg Med Chem, 2017).
The source made the active and inactive calls. The calls are words filed in the database; no cut-off is given here.

How the values were obtained:
[1] = biological target: Platelet-derived growth factor receptor beta (Homo sapiens) (UniProt P09619); assay: Inhibition of human PDGFRB (582 to 1009 residues) expressed in bacterial expression system assessed as enzyme activity at 1 uM by KINOMEScan assay relative to control; set-up: scale not given: the % may be the effect or the level left
How it was run: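 In vitro ATP-site competition binding assay across a panel of 456 kinases, with compound tested at 1 and 10 μM.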

[2] = biological target: TBC1 domain family member 15 (Homo sapiens) (UniProt Q8TC07); assay: Binding affinity to TBC1D15 in human NCI-H358 cells at 1 uM by mass spectrometry based pull down assay; assay type: cell-based
TBC1 domain family member 15 (Homo sapiens), sequence (Q8TC07 whole entry, the tested form may be a part): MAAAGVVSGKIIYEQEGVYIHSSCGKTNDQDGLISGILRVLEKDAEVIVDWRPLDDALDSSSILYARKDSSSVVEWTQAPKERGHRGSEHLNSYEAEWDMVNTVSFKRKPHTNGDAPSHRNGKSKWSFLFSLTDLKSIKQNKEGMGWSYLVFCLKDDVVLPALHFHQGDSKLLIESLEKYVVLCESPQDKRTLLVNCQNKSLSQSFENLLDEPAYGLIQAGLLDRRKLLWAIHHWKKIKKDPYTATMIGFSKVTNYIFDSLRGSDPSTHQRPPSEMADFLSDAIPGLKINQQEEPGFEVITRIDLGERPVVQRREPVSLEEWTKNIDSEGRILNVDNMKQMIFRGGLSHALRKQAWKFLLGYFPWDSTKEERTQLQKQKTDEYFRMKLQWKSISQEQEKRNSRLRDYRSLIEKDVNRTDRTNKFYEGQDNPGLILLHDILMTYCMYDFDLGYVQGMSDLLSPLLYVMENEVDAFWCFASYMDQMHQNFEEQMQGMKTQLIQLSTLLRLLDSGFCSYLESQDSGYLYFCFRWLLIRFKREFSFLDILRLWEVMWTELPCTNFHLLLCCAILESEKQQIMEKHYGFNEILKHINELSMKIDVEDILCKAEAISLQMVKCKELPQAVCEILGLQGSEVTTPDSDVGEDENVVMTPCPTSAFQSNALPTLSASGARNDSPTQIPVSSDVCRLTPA

[3] = biological target: TGF-beta-activated kinase 1 and MAP3K7-binding protein 1 (Homo sapiens) (UniProt Q15750); assay: Binding affinity to TAB1 in human NCI-H358 cells at 1 uM by mass spectrometry based pull down assay; assay type: cell-based
TGF-beta-activated kinase 1 and MAP3K7-binding protein 1 (Homo sapiens), sequence (Q15750 whole entry): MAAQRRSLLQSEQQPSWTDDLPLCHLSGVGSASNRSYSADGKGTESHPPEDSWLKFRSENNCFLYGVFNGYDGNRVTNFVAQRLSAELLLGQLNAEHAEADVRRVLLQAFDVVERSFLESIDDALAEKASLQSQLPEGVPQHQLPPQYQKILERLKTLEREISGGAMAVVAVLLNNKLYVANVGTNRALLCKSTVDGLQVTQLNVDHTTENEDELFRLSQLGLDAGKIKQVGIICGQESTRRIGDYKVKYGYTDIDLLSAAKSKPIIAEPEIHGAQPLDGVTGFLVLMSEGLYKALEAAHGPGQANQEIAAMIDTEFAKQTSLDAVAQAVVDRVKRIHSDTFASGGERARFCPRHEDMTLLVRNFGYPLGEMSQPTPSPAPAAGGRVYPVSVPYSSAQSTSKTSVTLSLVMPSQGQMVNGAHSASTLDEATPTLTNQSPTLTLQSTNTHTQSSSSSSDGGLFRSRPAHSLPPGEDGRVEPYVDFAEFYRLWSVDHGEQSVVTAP

[4] = biological target: T1, Mitogen-activated protein kinase kinase kinase 7 (Homo sapiens) (UniProt O43318); assay: Binding affinity to MAP3K7 in human NCI-H23 cells at 1 uM by mass spectrometry based pull down assay; assay type: cell-based
T1 sequence (whole entry): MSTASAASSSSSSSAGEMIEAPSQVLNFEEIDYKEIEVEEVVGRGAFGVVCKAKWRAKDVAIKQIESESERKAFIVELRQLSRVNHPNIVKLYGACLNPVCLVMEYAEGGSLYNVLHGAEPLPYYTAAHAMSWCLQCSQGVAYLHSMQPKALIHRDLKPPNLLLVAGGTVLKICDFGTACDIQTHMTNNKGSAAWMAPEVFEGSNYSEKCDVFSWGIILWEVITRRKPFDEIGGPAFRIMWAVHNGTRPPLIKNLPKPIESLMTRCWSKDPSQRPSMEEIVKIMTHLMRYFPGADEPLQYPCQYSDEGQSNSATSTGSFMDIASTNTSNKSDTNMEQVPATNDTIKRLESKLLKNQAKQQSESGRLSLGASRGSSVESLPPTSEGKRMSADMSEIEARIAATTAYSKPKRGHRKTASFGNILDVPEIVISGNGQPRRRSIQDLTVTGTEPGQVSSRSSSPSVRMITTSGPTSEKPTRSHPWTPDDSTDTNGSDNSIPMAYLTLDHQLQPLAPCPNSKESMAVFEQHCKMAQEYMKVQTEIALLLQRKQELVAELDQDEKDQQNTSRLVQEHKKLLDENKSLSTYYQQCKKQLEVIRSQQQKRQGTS

[5] = biological target: Alpha-2-HS-glycoprotein (Homo sapiens) (UniProt P02765); assay: Binding affinity to AHSG in human NCI-H358 cells at 1 uM by mass spectrometry based pull down assay; assay type: cell-based
Alpha-2-HS-glycoprotein (Homo sapiens), sequence (P02765 whole entry): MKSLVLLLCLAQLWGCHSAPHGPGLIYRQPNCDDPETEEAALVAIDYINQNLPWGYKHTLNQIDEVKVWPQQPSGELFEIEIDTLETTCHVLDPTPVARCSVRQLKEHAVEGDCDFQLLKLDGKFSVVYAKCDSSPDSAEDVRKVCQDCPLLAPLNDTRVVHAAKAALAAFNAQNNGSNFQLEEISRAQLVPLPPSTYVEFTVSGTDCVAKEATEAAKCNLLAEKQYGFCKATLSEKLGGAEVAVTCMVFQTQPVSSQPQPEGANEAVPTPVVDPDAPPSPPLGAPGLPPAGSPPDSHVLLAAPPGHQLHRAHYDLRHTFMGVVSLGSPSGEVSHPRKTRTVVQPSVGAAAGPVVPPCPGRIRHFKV
How it was run: (§1)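 NCI-H23 or NCI-H358 cells were grown and lysed. Lysates were incubated overnight at 4 °C with 1 μM biotinylated covalent probe or DMSO, then pulled down on streptavidin beads. Proteins were run on polyacrylamide gels and stained with Coomassie. Bands were excised, digested and identified by mass spectrometry.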

[6] = biological target: T2, 80S Ribosome (Homo sapiens) (UniProt P08865+P42677+P62753+P15880+P23396+P61247+P62701+P22090+P46782+P62081+P62241+P46781+P46783+P62280+P25398+P62277+P62263+P62841+P62244+P62249+P08708+P62269+P39019+P60866+P63220+P62266+P62847+P62851+P62854+P62979+P62857+P62273+P62861+P39023+P36578+P46777+Q02878+P18124+P62424+P62917+P32969+P27635+P62906+P62913+P30050+P26373+P40429+P50914+P61313+P18621+Q07020+Q02543+P84098+P46778+P35268+P62829+P62750+P83731+P61254+P61353+P46776+P46779+P47914+P62888+P62899+P62910+P49207+P42766+P18077+Q9Y3U8+P83881+P61927+P61513+P63173+P62891+P62945+P05388+P05386); assay: Binding affinity to RPS17 in human NCI-H358 cells at 1 uM by mass spectrometry based pull down assay; assay type: cell-based
[7] = biological target: T2, 80S Ribosome (Homo sapiens); assay: Binding affinity to RPL31 in human NCI-H23 cells at 1 uM by mass spectrometry based pull down assay; assay type: cell-based
[8] = biological target: Isoleucine--tRNA ligase, cytoplasmic (Homo sapiens) (UniProt P41252); assay: Binding affinity to IARS in human NCI-H358 cells at 1 uM by mass spectrometry based pull down assay; assay type: cell-based
Isoleucine--tRNA ligase, cytoplasmic (Homo sapiens), sequence (P41252 whole entry): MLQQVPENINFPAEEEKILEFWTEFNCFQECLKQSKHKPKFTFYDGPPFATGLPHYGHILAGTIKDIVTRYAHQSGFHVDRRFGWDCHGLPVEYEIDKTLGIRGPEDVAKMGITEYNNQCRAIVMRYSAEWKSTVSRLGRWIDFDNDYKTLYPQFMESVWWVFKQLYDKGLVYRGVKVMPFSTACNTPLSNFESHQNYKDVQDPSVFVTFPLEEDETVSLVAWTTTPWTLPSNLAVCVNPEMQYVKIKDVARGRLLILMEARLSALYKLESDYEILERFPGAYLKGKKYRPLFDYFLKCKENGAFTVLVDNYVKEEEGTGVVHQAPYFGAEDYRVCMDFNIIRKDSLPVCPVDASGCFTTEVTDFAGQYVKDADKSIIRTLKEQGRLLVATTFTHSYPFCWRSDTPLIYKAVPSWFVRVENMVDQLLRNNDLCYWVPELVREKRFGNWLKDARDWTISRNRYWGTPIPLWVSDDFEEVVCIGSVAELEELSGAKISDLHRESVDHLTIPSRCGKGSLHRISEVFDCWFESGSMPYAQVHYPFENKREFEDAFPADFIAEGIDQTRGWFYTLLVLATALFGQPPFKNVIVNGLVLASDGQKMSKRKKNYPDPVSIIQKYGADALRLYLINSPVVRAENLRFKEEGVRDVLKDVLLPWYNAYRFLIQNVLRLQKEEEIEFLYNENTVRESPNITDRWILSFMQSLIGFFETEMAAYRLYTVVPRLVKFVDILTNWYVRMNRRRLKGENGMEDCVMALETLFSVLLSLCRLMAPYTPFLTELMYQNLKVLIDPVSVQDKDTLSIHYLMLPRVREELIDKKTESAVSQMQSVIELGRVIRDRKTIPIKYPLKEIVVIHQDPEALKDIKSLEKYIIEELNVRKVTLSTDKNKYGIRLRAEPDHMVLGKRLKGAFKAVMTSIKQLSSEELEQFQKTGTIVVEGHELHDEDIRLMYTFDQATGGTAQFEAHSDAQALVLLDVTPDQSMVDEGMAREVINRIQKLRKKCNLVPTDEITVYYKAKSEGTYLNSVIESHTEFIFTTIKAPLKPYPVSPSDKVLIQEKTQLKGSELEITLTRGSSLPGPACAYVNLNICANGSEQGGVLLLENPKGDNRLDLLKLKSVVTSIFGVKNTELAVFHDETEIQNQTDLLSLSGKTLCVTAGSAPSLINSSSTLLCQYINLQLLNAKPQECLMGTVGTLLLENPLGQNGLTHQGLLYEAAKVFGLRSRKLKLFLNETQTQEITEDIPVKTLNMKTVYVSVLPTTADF

[9] = biological target: T2, 80S Ribosome (Homo sapiens); assay: Binding affinity to RPS12 in human NCI-H23 cells at 1 uM by mass spectrometry based pull down assay; assay type: cell-based
[10] = biological target: T2, 80S Ribosome (Homo sapiens); assay: Binding affinity to RPL17 in human NCI-H23 cells at 1 uM by mass spectrometry based pull down assay; assay type: cell-based
[11] = biological target: DNA replication licensing factor MCM4 (Homo sapiens) (UniProt P33991); assay: Binding affinity to MCM4 in human NCI-H358 cells at 1 uM by mass spectrometry based pull down assay; assay type: cell-based
DNA replication licensing factor MCM4 (Homo sapiens), sequence (P33991 whole entry): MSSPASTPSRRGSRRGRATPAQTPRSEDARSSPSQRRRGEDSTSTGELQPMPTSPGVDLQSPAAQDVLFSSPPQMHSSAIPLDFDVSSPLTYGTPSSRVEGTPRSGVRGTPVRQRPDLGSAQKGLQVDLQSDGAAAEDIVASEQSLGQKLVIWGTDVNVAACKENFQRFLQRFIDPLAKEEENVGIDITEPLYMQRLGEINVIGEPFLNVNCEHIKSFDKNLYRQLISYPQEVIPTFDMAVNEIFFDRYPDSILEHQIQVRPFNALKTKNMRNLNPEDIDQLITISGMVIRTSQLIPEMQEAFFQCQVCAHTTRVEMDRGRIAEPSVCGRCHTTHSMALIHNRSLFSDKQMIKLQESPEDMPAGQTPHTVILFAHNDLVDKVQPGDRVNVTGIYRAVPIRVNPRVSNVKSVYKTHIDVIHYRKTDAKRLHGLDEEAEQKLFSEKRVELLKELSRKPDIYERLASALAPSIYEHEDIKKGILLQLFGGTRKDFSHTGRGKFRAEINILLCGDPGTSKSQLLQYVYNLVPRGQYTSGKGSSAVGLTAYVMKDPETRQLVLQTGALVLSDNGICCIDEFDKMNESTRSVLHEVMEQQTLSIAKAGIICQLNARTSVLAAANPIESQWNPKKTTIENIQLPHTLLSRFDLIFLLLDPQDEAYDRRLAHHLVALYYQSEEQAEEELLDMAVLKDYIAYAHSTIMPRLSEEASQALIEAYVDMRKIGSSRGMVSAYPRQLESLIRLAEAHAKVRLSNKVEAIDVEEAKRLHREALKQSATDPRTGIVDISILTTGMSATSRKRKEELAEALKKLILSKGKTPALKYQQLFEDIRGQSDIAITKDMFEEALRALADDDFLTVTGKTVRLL

[12] = biological target: Neuroblast differentiation-associated protein AHNAK (Homo sapiens) (UniProt Q09666); assay: Binding affinity to AHNAK in human NCI-H23 cells at 1 uM by mass spectrometry based pull down assay; assay type: cell-based; how it was run: as §1
NCI-H358 = assay: Binding affinity to PTGES3L-AARSD1 in human NCI-H358 cells at 1 uM by mass spectrometry based pull down assay; assay type: cell-based
[13] = biological target: T-complex protein 1 subunit epsilon (Homo sapiens) (UniProt P48643); assay: Binding affinity to CCT5 in human NCI-H358 cells at 1 uM by mass spectrometry based pull down assay; assay type: cell-based
Nucleolin (Homo sapiens) = Nucleolin (Homo sapiens) (UniProt P19338); assay: Binding affinity to NCL in human NCI-H358 cells at 1 uM by mass spectrometry based pull down assay; assay type: cell-based
Nucleolin (Homo sapiens), sequence (P19338 whole entry): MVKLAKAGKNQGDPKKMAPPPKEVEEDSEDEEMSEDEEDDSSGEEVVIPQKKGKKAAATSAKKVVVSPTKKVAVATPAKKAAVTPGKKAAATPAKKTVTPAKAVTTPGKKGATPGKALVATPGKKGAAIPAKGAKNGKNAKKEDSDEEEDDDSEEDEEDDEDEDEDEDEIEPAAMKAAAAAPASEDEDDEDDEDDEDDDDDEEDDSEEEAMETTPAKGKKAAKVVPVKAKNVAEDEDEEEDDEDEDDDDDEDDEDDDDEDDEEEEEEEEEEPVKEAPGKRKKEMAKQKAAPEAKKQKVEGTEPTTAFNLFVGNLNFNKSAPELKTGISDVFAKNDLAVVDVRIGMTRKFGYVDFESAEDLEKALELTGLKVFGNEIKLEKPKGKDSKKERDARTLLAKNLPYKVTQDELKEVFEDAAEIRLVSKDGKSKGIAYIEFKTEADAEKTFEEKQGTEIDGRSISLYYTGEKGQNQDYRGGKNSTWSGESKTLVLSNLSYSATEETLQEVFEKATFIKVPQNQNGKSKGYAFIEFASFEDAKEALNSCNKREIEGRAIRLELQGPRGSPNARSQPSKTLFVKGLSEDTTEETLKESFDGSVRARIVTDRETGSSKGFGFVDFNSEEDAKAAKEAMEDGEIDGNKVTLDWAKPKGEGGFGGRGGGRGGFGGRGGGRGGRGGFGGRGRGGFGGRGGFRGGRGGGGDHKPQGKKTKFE

[14] = biological target: Isocitrate dehydrogenase [NAD] subunit alpha, mitochondrial (Homo sapiens) (UniProt P50213); assay: Binding affinity to IDH3A in human NCI-H358 cells at 1 uM by mass spectrometry based pull down assay; assay type: cell-based
[15] = biological target: Heterogeneous nuclear ribonucleoprotein U (Homo sapiens) (UniProt Q00839); assay: Binding affinity to HNRNPU in human NCI-H23 cells at 1 uM by mass spectrometry based pull down assay; assay type: cell-based
[16] = biological target: ADP-ribosylation factor-like protein 8B (Homo sapiens) (UniProt Q9NVJ2); assay: Binding affinity to ARL8B in human NCI-H358 cells at 1 uM by mass spectrometry based pull down assay; assay type: cell-based
ADP-ribosylation factor-like protein 8B (Homo sapiens), sequence (Q9NVJ2 whole entry): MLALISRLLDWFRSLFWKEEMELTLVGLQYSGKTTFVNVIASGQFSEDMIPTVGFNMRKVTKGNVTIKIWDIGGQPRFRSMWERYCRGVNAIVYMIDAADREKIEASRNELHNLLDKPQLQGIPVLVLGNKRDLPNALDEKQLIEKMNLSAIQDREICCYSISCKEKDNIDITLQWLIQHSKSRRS

[17] = biological target: Thioredoxin-related transmembrane protein 1 (Homo sapiens) (UniProt Q9H3N1); assay: Binding affinity to TMX1 in human NCI-H23 cells at 1 uM by mass spectrometry based pull down assay; assay type: cell-based
[18] = biological target: Cysteine and glycine-rich protein 1 (Homo sapiens) (UniProt P21291); assay: Binding affinity to CSRP1 in human NCI-H23 cells at 1 uM by mass spectrometry based pull down assay; assay type: cell-based
Cysteine and glycine-rich protein 1 (Homo sapiens), sequence (P21291 whole entry): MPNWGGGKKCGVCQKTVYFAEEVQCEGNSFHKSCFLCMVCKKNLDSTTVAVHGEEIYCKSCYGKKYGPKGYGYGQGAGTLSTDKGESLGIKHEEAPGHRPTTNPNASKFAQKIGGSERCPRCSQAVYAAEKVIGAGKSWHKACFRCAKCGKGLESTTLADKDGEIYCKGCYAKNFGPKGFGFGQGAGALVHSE

[19] = biological target: Tropomyosin alpha-1 chain (Homo sapiens) (UniProt P09493); assay: Binding affinity to TPM1 in human NCI-H358 cells at 1 uM by mass spectrometry based pull down assay; assay type: cell-based

COc1cc(O)c2c(c1)/C=C/C[C@H](O)[C@H](O)C(=O)/C=C\C[C@H](C)OC2=O showed an Activity [1] of 1.5%.

For C=CC(=O)Nc1ccccc1Nc1nc(Nc2ccc(N3CCN(CCOCCOCCOCCNC(=O)CCCC[C@@H]4SC[C@@H]5NC(=O)N[C@@H]54)CC3)cc2)ncc1Cl, the Activity [2] was “Active”, the Activity [3] was “Active” and the Activity [4] was “Active”. The Activity [5] was “Active”, the Activity [6] was “Active” and the Activity [7] was “Active”. For the same molecule, the Activity [8] was “Active”, the Activity [9] was “Active” and the Activity [10] was “Active”. The Activity [11] was “Active”, the Activity [12] was “Active” and the Activity (NCI-H358) was “Active”. For the same molecule, the Activity [13] was “Active”, the Activity (Nucleolin (Homo sapiens)) was “Active” and the Activity [14] was “Active”. For the same molecule, the Activity [15] was “Active”, the Activity [16] was “Active” and the Activity [17] was “Active”. For the same molecule, the Activity [18] was “Active” and the Activity [19] was “Active”.
